The EternaBench riboswitch data

Tested on: MS2 coat protein
Assay: apparent Kd, MS2 coat protein; higher = weaker binding; RNA-MaP array; FMN 200 µM where present
Summary of the method: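 Stalled E. coli RNA polymerase transcribed each design on Illumina sequencing-chip clusters. The clusters were titrated with SNAP-549-labelled MS2 coat protein, starting at 0.7 or 1.5 nM and doubling up to 3 µM, first without ligand and then with constant ligand, in 100 mM Tris-HCl pH 7.5, 80 mM KCl, 4 mM MgCl2, BSA, DTT, yeast tRNA and Tween-20. Green signal was normalised to red-channel RNA signal and to the control-cluster median Fmax. The apparent Kd is the median of filtered binding-curve fits made for each cluster.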

[1] = designed as: ON switch for flavin mononucleotide, no ligand
[2] = ligand present: flavin mononucleotide, designed as: ON switch for flavin mononucleotide
[3] = designed as: OFF switch for flavin mononucleotide, no ligand
[4] = ligand present: flavin mononucleotide, designed as: OFF switch for flavin mononucleotide

| Sequence | apparent Kd [1] [nM] | apparent Kd [2] [nM] | apparent Kd [3] [nM] | apparent Kd [4] [nM] |
| --- | --- | --- | --- | --- |
| GGUACCAACACAGGAUAUGCUAUCCUUUGGGUAGCAGAAGGGUGAAAACAUGAGGAUCACCCAUGUGGUACCGGGCGUGAGCCC | 519 | 45.4 | – | – |
| UAUGUAUUCGUAGGAUAUCCGUUAAAACCGUGUGGAGAAGGACGAACAUGAGGAUCACCCAUGUAUCAUGGUGUAGACAAUUUU | – | – | 170 | 460 |
| GUGACGAAUGUAGGAUAUGCUGAGGAUAACUCAGCAGAAGGACAUGAGGAUCACCCAUGUACUAAUAGUGAUAAUAAACGUCAC | – | – | 14.8 | 82.5 |
| AAGAUGUAAGGAUAUGCUGCUCGUCACUUGCGUGAUGAGUAGCAGAAGGUACAUGAGGAUCACCCAUGUAAAGA | – | – | 30.4 | 43.3 |
| UGGGUAAGUGUAGGAUAUUUAUAUUAAUAGUAUGGAGAAGGACAUGAGGAUCACCCAUGUACAGGAAGUUGCCCAUUUCCUCUC | – | – | 579 | 495 |
| UACAUGAGGAUCACCCAUGUUAACAUGGAGUUGUUAUAUCUGAGAAGGGUAAUAUUACAUUAAGUACAGGAUAUCAAUGAUGUU | – | – | 45.2 | 18.4 |
| GGGUACAUCGGAGGAUAUCAUGUAAAUACAUGAGGAUCACCCAUGUCGAUGGAGACAUCGGAGAUUGAGAAGGCCGAAGUACCG | 214 | 8.99 | – | – |
| AAUUAUAGGUAGAAGGUACUGUAUUAUGUGUUGUAAGGAUAUACUAUAUUAUUAGUUCUCAAGUUACAUGAGGAUCACCCAUGU | 10.3 | 8.02 | – | – |
| GGCCGUUUACAUGAGGAUCACCCAUGUCCGGAUUGUUGGCCCAGAAGGCAUUACGAAUUCGGCUAUGAGGAUAUGGGUUACAAG | 215 | 119 | – | – |
| CCAUGGUGGGCAGGAUAUCGUCCAGCUUGCAGACGAGAAGGGCUUAAACAUGAGGAUCACCCAUGUGAAAAGCGGGUUGUCCAA | – | – | 26.5 | 131 |
| GGUACUCAAAGAGUACCAAUAUGAACAUGAGGAUCACCCAUGUAGGAUAUGCUACUCAAAGAGUAGCAGAAGGAUAUGUGUCUA | – | – | 19.6 | 21.2 |
| UGAUUUCAUGUAGGAUAUGCAUGGCGAAGCUACGCAGAAGGACAUGAGGAUCACCCAUGUUUUAGCGUCUGAGUAUAGAUUCUA | – | – | 140 | 158 |
| UUGUGGGAGCAGGAUAUCUUAUUUUGGUUUUGUGGAGAAGGGCUGACAUGAGGAUCACCCAUGUGGUCCUAGAU | – | – | 21.7 | 36.5 |
| CCUAAAAGGAAGGAUAUGCUAGACGAAAGUCUAGCAGAAGGUCCUACAUGAGGAUCACCCAUGUGUCCUAUAGG | – | – | 48.5 | 59.4 |
| GUAGCAUACCGAGGAUAUUCAUAUAAUACAUGAGGAUCACCCAUGUUAUAUAGGCGAAAGCCUUGGGAGAAGGCGGAAUGCUAC | – | 10.8 | – | – |
| GGAUAGGACAGAGGAUAUACCGAUAGGAGAUACUAUCGACUAGUCCUCACAUGAGGAUCACCCAUGUAGAAGGCUGUCCUAUCG | – | – | 23.3 | 234 |
| ACGAGGCUAGGAUAUACACAUCUGAUGACUCAUCCUAAAACACAUGAGGAUCACCCAUGUAGAAGGAGCAAAUA | – | – | 20.3 | 15.1 |
| GUCUUAUUACAGAAGGUGUUUUACAUGAGGAUCACCCAUGUUUUAUUGUUUAAAUUUGAUAUUUACAAGGAUAUGUACUAAUCU | 25.1 | 21 | – | – |
| UGGUACUACGGAGGAUAUCAUGUGUAAACAUGAGGAUCACCCAUGUCGUACGAGAGUACGGAGAUUGAGAAGGCCGUAGUACCU | 85.4 | 16.7 | – | – |
| GACGUUGGAGGAUAUACACGAGUGCUCAGUUGGCCCGGUCGACAUGAGGAUCACCCAUGUAGAAGGCCGACACU | – | – | 17.6 | 22.8 |
| UGUCGGAGCAGAGGAUAUUACAUGAGGAUCACCCAUGUAUGAACCAAUAGCUGGAAACAGCAAUCUAAGAAGGCUGCUCCGACA | – | – | 4.47 | 4.34 |
| UGAUAGGACAGAGGAUAUACGUAUAAAUAUCCUUACAUGAGGAUCACCCAUGUAGAAGGCUGUCCUAUCUAAGUCGGAAACGAC | – | – | 5.96 | 10.3 |
| CGUCGUCUACGACGCACAUGAGGAUCACCCAUGUGGCAGACACAGGAUAUCCGUUGGAAUGUCCAGGAGAAGGGUGAUCGCAUA | 38.6 | 77.5 | – | – |
| AUCAGCUCGUUAGGAUAUACGUCACUGCGUCAGCAGUGUGGUAAGAUCACAUGAGGAUCACCCAUGUAGAAGGGACGAGCUGAU | – | – | 12.8 | 94.2 |
| AAUGAGCGAGGAUAUGCAACUGUAUGACCUACGUGUGCCAGACAUGAGGAUCACCCAUGUAGAAGGUGCUUUCC | – | – | 59.7 | 51.3 |
| AUGGUGACGUAGAAGGGUGACAUGAGGAUCACCCAUGUGCCGAUAUUUUUCGAAAUAUGUCGGCCACAGGAUAUACGUGCCAUC | 68.7 | 136 | – | – |
| AAAAAACAUGAGGAUCACCCAUGUCAGGAUAUACGAUAAAAAAAAAAAAAAAAAAAAUGUAGAAGGGACAAAAA | – | – | 78.3 | 73.9 |
| GCUGUCGCGUGAGGAUAUGGUCGGCUUUGCUGACCAGAAGGCAUGUCAAUAGACAUGAGGAUCACCCAUGUGGUUAGGGCGGCU | 1020 | 134 | – | – |

| Sequence | apparent Kd [1] [nM] | apparent Kd [2] [nM] | apparent Kd [3] [nM] | apparent Kd [4] [nM] |
| --- | --- | --- | --- | --- |
| AUAGGCCUAGGAUAUACAUGAGGAUCACCCAUGUUAAUACUUCAAUCAAGUUAAUAGUGUAGAAGGAGGAAUAA | – | – | 27.6 | 32.4 |
| AAUAACAGAGGAUAUACUAUUUUAUGUGUUUAUUGUUUUGAACAUGAGGAUCACCCAUGUAGAAGGCUGAAUAA | – | – | 24.6 | 26.1 |
| CGCUAUUAUGUAGGAUAUACAUUUUUUAUGUAUGUAGAAGGACAUGAGGAUCACCCAUGUAAAUUAAUUUUAAUUAUCUUAGCG | – | – | 16.4 | 13.3 |
| CUGUAGUCAGGAUAUACAUGAGGAUCACCCAUGUAAAAUUUUAAUUUAAUUUGAAGGUGUAGAAGGGACCAGUU | – | – | 34.3 | 32.9 |
| GCACGGUAAGUGAGGAUAUACCUCUGGAUACAGAGGUAGAAGGCACAUGAGGAUCACCCAUGUUCCUGCCGUGC | – | – | 17.2 | 92.9 |
| GUGACGAUGUAAGGAUAUGCUGAGGAAUACUCAGCAGAAGGUACAUGAGGAUCACCCAUGUAAAUAAUAAGAAAUAAACGUCAC | – | – | 16 | 24.9 |
| CAAACGUGAGGAUAUACAUGAGGAUCACCCAUGUGUUCCUCUAAACUGAAGAAGUAAUGUAGAAGGCACGUUUG | – | – | 43.1 | 19.4 |
| ACAACAGGCAGAGGAUAUGACUGGGUAGGAGUAACAUGAGGAUCACCCAUGUUAGAAGGCUGCGUCAAACAGCGAAAGGUACGC | – | – | 52.4 | 91.6 |
| AUCAGCUCGUCAGGAUAUACAUCACUGCUUCGGCAGUGUGGUAAGAUCACAUGAGGAUCACCCAUGUAGAAGGGACGAGCUGAU | – | – | 13.9 | 217 |
| GCCUGCUGGCGAGGAUAUUCUGUGCGGUUCCAGCUCGUGUCUGUUACAUGAGGAUCACCCAUGUGGGAGAAGGUGUCUGUGGCC | – | – | 6 | 5.73 |
| CCGCAAAUGCAGGAUAUCGUAUCGGAUACGAUACGAGAAGGGCAAACAUGAGGAUCACCCAUGUGUCCUAGCGG | – | – | 15 | 26.6 |
| CGCGGACAAGAGAAGGCCAGACCUUGGAACCUAAGGCACCGCUAGGCAUGGAGGAUAUCUUGACAUGAGGAUCACCCAUGUACA | 109 | 40.9 | – | – |
| CAUUGACGACAAUUACAUGAGGAUCACCCAUGUUUUGGGAUGCAGGAUAUGUGGUAUAUUAAUUAACAGAAGGGCAAUAAUUUU | 34.7 | – | – | – |
| GAGAUGACAGUCAGGAUAUCUGUAGGGCGGACUUAAGAGAAGGGACAUGAGGAUCACCCAUGUGUGAUUGGUUU | – | – | 266 | 347 |
| GGCAAAUGAGCAGGAUAUACAGUACAUGCCUAAUGGAUUCACGCACAUGAGGAUCACCCAUGUACGUAGAAGGGCUCCGAGGAG | – | – | 12.2 | 14.4 |
| GAGUUAGAGGGAGGAUAUUGAGAUAGGACACUACGAGAAGGCUUAUAAUAGAUAAACAUGAGGAUCACCCAUGUCAUGUAAUGG | – | – | 48.7 | 29.1 |
| GUUGCGUUUGUGAGGAUAUGCUGGUCCUUGGUUCGGCAGAAGGCACAUGAGGAUCACCCAUGUGGUGUUGUUCC | – | – | 126 | 94.7 |
| ACAUGAGGAUCACCCAUGUUUUCAUGGAUUAUUAUUCUUUGAUAGGAUAUGUUAGUUAAGUAUUUACAGAAGGAUCAUUACCAA | – | – | 22.6 | 16.1 |
| GGUGGACAUGAGGAUCACCCAUGUGAGGAUAUCGGCUGUCUACUCGCUGACGGCUGCUCGAGAAGGCGCAUUGU | – | – | 45.4 | 61.5 |
| GCGCGCGCAGGAUAUACAUGAGGAUCACCCAUGUAGCGCGCGCGUAUUUGUGUGUGUUGUAGAAGGGUGUGUGU | – | – | 20 | 18.2 |
| ACAUGCAUAGCGAUAUGAUCGAGAGAUCAUGUCGCUAAAUUUAGAAGGACAUGAGGAUCACCCAUGUAGGAUAUGGGAGCAUGU | 49.5 | 10.8 | – | – |
| CUUGUGUUAGGAUAUGCGUUUCCGGUGCGUCACUGGAUCUGGCAGAAGGGACAUGAGGAUCACCCAUGUUUGGC | – | – | 38.7 | 31 |
| CAGCUUUACGAGGAUAUGGAAGGAGUCAACUUGCCAGAAGGUGUAACAUGAGGAUCACCCAUGUGGCCCGUGAC | – | – | 66.1 | 69.4 |
| UGCGUACAAGCAAACAUGAGGAUCACCCAUGUGGUCUUAUGCGAGGAUAUCGGGAAGGAGGAUUCCGAGAAGGUGCGGUGAGCC | 31.4 | 26.5 | – | – |
| ACAUACAUUCGAGGAUAUCGGUGAGAAAUCUUUCGAGAAGGCGAUUCAUGAUUUAUUAUCCUGGACAUGAGGAUCACCCAUGUA | 78.9 | 62.8 | – | – |
| CAUUAUGUUGAGGAUAUGCGCCGGCUCGCUGGCACAGAAGGCGACACAUGAGGAUCACCCAUGUCAGUUCGCGA | – | – | 12.2 | 14.8 |
| GGAUAGGACAGAGGAUAUACAGAUAGGAUCUACUAUCAAACAAUCCUGACAUGAGGAUCACCCAUGUAGAAGGCUGUCCUAUCG | – | – | 24.6 | 85.1 |
